# OX1R antag-1 = antagonists of human orexin 1 receptor (OX1R); OX1R-expressing cells, FRET antagonist read-out; inhibition, % at 6.6 µM; 1.8% of 330,000 active; AID 485270; in the data active means inhibition mostly above about 38%, no sharp cut-off; inactive means mostly below about 40%
# Target sequence (O43613 whole entry, looked up): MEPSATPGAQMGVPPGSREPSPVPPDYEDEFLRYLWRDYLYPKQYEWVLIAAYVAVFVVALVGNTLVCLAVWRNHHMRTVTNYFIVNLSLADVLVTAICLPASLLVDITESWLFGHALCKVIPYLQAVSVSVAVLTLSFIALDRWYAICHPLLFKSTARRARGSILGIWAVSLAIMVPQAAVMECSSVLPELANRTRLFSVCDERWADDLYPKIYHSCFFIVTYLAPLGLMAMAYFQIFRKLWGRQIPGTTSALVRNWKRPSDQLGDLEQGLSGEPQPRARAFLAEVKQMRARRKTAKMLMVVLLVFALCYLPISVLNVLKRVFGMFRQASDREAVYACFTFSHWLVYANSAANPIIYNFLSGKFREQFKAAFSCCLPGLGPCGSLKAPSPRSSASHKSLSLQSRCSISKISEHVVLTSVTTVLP
# CHO-K1 Ca PAM = M1 PAM counterscreen hit in parental CHO-K1 cells | ATP EC20, Fluo-8 calcium fluorescence; 0% at ATP EC20, 100% at ATP max | activation, % at 3 µM | 0.02% of 360,000 active | AID 602247;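 active means activation above the run cutoff, the mean activation of all test compounds plus 3 SD, cut at about 40% in these data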;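 further: peak over basal fluorescence ratio in a 140 s read after ATP addition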
# OX1R antag-2 = human HCRTR1 antagonism; O43613; CHO/OX1R cells, Fluo-8 calcium fluorescence, orexin A; inhibition, % at 5 µM; 0.43% of 330,000 active; AID 434989;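 active means inhibition above its plate's threshold, mean inhibition of all tested compounds on the plate plus 3 SD, cut at about 37% in these data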
# CHO parental Ca = signal in parental CHO cells, OX1R antagonist counter-screen | parental CHO-K1, ATP-induced calcium, Fluo-8 fluorescence | inhibition, % at 5.6 µM | 0.63% of 330,000 active | AID 463079;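 active means inhibition above that plate's mean sample inhibition plus 3 SD, cut at about 26% in these data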
#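 Test system: untransfected parental CHO cell line. Compound: one dose, 5.6 µM nominal. Detection: intracellular calcium via Fluo-8 no-wash fluorescent dye. Measure: % inhibition. Benchmarks: ATP-challenged DMSO wells low, unchallenged DMSO wells high.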
# CHO-K1 Ca antag = M1 antagonist counterscreen hit in parental CHO-K1 cells; inhibition, % at 3 µM; AID 602250; 0.6% of 360,000 active; ATP-induced calcium, Fluo-8 fluorescence;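 active means inhibition above a per-plate cutoff, the plate's mean sample inhibition plus 3 SD, cut at about 24% in these data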
# M1 ag parental = counter-screen for M1 agonists: effect in parental CHO-K1 cells | Fluo-8 calcium fluorescence; scaled to maximal ATP response, vehicle zero | activation, % at 3 µM | 0.48% of 360,000 active | AID 602248; in the data active means activation above about 15%;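 further: untransfected CHO-K1 host cells lacking M1 receptor as counterscreen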
# Hits are given with their value; 0 = inactive; - = no result shown. Compounds with a hit are over-represented: about 2.9% of the library has one in this group of screens.
SMILES,OX1R antag-1,CHO-K1 Ca PAM,OX1R antag-2,CHO parental Ca,CHO-K1 Ca antag,M1 ag parental
COc1ccc(CC(=O)N(Cc2ccccc2)c2ccccc2)cc1S(=O)(=O)N1CCOCC1,58,0,0,0,0,0
CCc1ccc(NC(=O)NCCN2CCN(c3ccc(OC)cc3)CC2)cc1,0,0,0,0,0,15
Cc1ccc([N+](=O)[O-])cc1S(=O)(=O)Nc1cccc(S(=O)(=O)Nc2ccccc2C(=O)O)c1,0,0,0,0,0,0
O=C1C(Cl)=C(Nc2ccc(O)cc2)C(=O)c2ccccc21,156,0,44,45,0,0
CC(=O)c1ccc(N2CCN(C(=O)CNC(=O)c3ccc(Br)o3)CC2)cc1,-,0,-,-,0,0
Cc1csc(NC(=O)c2cc3c(s2)-c2ccccc2OC3)n1,69,0,0,0,0,0
O=C(NC(=S)NNC(=O)c1cccs1)c1ccco1,0,0,0,0,0,0
Cc1c(NS(=O)(=O)c2cccc(C(=O)NCc3cccc(Cl)c3)c2)c(=O)n(-c2ccccc2)n1C,-,0,-,-,0,0
Cc1ccc(-c2nnn(CC(=O)N(c3ccccc3F)C(C(=O)NC3CCCC3)c3ccco3)n2)o1 (stereo not drawn),45.1,0,0,0,0,0
COc1ccc2nc3ccccc3nc2c1NC(=O)c1ccccc1Cl,51,0,0,0,0,0
CC1CCCCC1NC(=O)C1CCC(CNS(=O)(=O)c2ccc3c(c2)C(C)(C)C(=O)N3C)CC1 (stereo not drawn),-,0,-,-,0,0
CCCCOC1NC(=O)NC(=O)C1(F)C(=O)OCC (stereo not drawn),-,0,-,-,0,0
CCCCn1c(=NC(=O)c2ccco2)c(C(=O)OCC)cc2c(=O)n3cccc(C)c3nc21,0,0,0,0,0,0
COc1cc(NC(=O)c2onc(C)c2Cl)cc(OC)c1OC,0,0,0,0,0,0
CN(C)c1ccc(N=Nc2ccccc2C(=O)OCC(=O)N2CCCCCC2)cc1,0,0,0,29,0,0
O=C(Nc1nnc(-c2ccc3c(c2)CCCC3)o1)c1ccc(Cl)cc1Cl,54.6,0,0,0,0,0
Cc1cccc(-n2nnc3c(=O)n(Cc4ccccn4)cnc32)c1,0,0,0,0,0,0
O=C(Nc1ncc(Cc2ccc(SC(F)F)cc2)s1)c1ccc(OC(F)F)cc1,0,0,61,0,0,0
[O-][N+]1=c2ccc(Nc3ccccc3)cc2=NC12CCCCC2,47,0,0,0,0,0
O=C(CCN1C(=O)c2ccccc2S1(=O)=O)Nc1ccc(C(=O)O)cc1,0,0,0,0,0,0
CC(=O)Nc1ccc(NC(=O)CSC2=NS(=O)(=O)c3cc(Cl)ccc3N2)cc1,0,0,0,0,0,0
Cn1c(N)c(N=Nc2ccc(S(N)(=O)=O)cc2)c(=O)n(C)c1=O,59.6,0,0,0,0,0
O=S(=O)(c1ccc(NC(=S)NC2CCCC2)cc1)N1CCCC1,0,0,0,0,25,0
C=CCN([C@H](C(=O)OC)C(C)C)S(=O)(=O)CCNCc1ccccc1,-,0,-,-,0,0
Cc1nn(C)cc1CN1CCCC(C(=O)c2ccc(-c3ccccc3)c(F)c2)C1 (stereo not drawn),0,0,0,0,0,26
SMILES,OX1R antag-1,CHO-K1 Ca PAM,OX1R antag-2,CHO parental Ca,CHO-K1 Ca antag,M1 ag parental
O=C(C1CCCN(Cc2ccc(Br)cc2)C1)N1CCCCC1 (stereo not drawn),0,0,0,0,0,0
COc1ccccc1CNC(=O)CCNS(=O)(=O)c1cc(Br)cnc1N,0,0,0,0,0,0
O=C(COC(=O)c1ccc(Br)o1)Nc1ncc([N+](=O)[O-])s1,41,0,0,0,0,0
CCc1noc(C)c1C(=O)Nc1nc(-c2ccc(NC(C)=O)cc2)cs1,58,0,0,0,0,0
CC(C)c1ccc(N(C(=O)c2snc(C(N)=O)c2N)C(C(=O)NC2CCCC2)c2ccncc2)cc1 (stereo not drawn),0,0,0,0,0,0
CCOc1ccc(NS(=O)(=O)c2ccc(C(=O)N3CC(C)OC(C)C3)cc2)cc1 (stereo not drawn),0,0,73,42,0,41
CC(=O)c1cccc(NC(=O)c2ccc([N+](=O)[O-])o2)c1,57,0,0,0,0,0
COc1cc(CN(C2CC2)S(=O)(=O)c2ccccc2Br)cc(OC)c1,0,0,0,0,0,0
CS(=O)(=O)N1CCCC(c2nc(-c3ccc(S(=O)(=O)NCc4ccccc4)cc3)no2)C1 (stereo not drawn),0,0,0,0,33.5,0
CN(C)c1nc(N)nc(-c2nc3ccccc3s2)n1,58,0,0,0,0,0
Cn1c(CCN2CCCCC2)nc2cc(NC(=O)COc3ccc(Cl)cc3)ccc21,0,0,0,0,0,0
COc1ccc2c(c1OC)C(=O)N1C2SC(C)(C)[C@H]1C(=O)NCC(C)C (stereo partly drawn),0,0,0,0,0,0
CCOc1ccc(Nc2ccc([N+](=O)[O-])c3nonc23)cc1,0,0,0,0,0,0
O=c1[nH]nc(Cc2ccc(-c3cccc(Cl)c3)o2)c2ccccc12,71,0,55,0,24,0
Cc1cc(OCCCCN2C(=O)NC(C)(C)C2=O)ccc1[N+](=O)[O-],0,0,0,0,0,17
COC(=O)CC1C(=O)NCCN1C(=O)CSc1nc2ccc([N+](=O)[O-])cc2s1 (stereo not drawn),71,0,0,0,0,0
CN1C(=O)c2cccc(N(C)C)c2C1=O,0,0,0,0,0,0
O=C(O)CCC(=O)Nc1ccc(-c2csc(Nc3cccc4ccccc34)n2)cc1,0,0,0,0,0,0
Cc1c(NC(=O)c2ccc(N(C)S(C)(=O)=O)cc2)c(=O)n(-c2ccccc2)n1C,0,0,0,0,0,0
O=C(c1ccco1)N1CCN(C(=S)Nc2ccc(F)c(Cl)c2)CC1,0,0,0,0,0,0
COC(=O)C1=C(c2ccc(OC)cc2)OC(=O)C1(C)C,0,0,0,0,0,0
COc1ccc(CCNC(=O)c2ccc3c(c2)N(Cc2ccccc2)CCS3)cc1OC,57,0,0,0,0,0
COC(=O)c1cnc(N)s1,-,0,-,-,0,0
COc1ccc([C@H]2C[C@H](n3cc(COC(=O)c4ccccc4)nn3)[C@@H](O)CN2C(=O)c2cccs2)cc1,-,0,-,-,0,0
COc1ccc(Nc2ccc3c(c2)=NC2(CCCCC2)[N+]=3[O-])cc1,0,0,0,0,0,0
Cc1cc(C)cc(NC(=O)CSc2nc3nc(C)cc(C)n3n2)c1,0,0,0,0,0,0
Cc1[nH][nH]c(=O)c1C(c1ccc(-c2ccccc2C(=O)O)o1)c1c(C)[nH][nH]c1=O,50,0,0,0,0,0
O=C(CCN1C(=O)S/C(=C\c2ccccc2)C1=O)N1CCOCC1,56,0,0,0,0,0

# Screens: PubChem BioAssay, The Scripps Research Institute Molecular Screening Center
